Data published in ChEMBL document CHEMBL5724801, “EUbOPEN Chemogenomics Library - Multiplex” (2024).
“And” between values parts separate entries of the source, which are not always exact repeats. Equal entries are not always repeated.

System: Fibroblast
Assay: Multiplex assay against human fibroblast
Assay type: toxicity, cell-based
Outline: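 Phenotypes for tubulin, mitochondrial mass and membrane permeability are expressed as per cents of healthy-nucleus cells. Cells were stained live at seeding with Hoechst33342, BioTracker Green Microtubule Cytoskeleton Dye, MitoTracker Red and Annexin V Alexa Fluor 680, then imaged after compound addition on a CQ1 microscope at 37°C and 5% CO2. Machine-learning gating in CellPathfinder separated Hoechst high-intensity objects from normal cells, divided normal cells by nuclear state (healthy, pyknosed, fragmented) and divided pyknosed cells into mitotic or apoptotic.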

[1] = 12 h, 1 µM, compound concentration 1 uM
[2] = 12 h, 10 µM, compound concentration 10 uM
[3] = 24 h, 1 µM, compound concentration 1 uM
[4] = 24 h, 10 µM, compound concentration 10 uM
[5] = 48 h, 1 µM, compound concentration 1 uM
[6] = 48 h, 10 µM, compound concentration 10 uM

COCCNc1nc2ccc(C#CC3(O)CCCCC3)cc2n1-c1ccnc(N)n1
Population Apoptotic (%) [1]: 15.09% and 20.51%
Population Fragmented Nuclei (%) [1]: 19.05% and 7.25%
Population Healthy Nuclei (%) [1]: 44.9% and 73.91%
Population Hoechst High Intensity Objects (%) [1]: 0%
Population Membrane Permeable-Phenotype (%) [1]: 4.55% and 1.96%
Population Mitochondria Different-Phenotype (%) [1]: 9.09% and 12.42%
Population Mitotic Cells (%) [1]: 84.91% and 79.49%
Population Normal (%) [1]: 100%
Population Pyknosed Nuclei (%) [1]: 36.05% and 18.84%
Population Tubulin-Different-Phenotype (%) [1]: 18.18% and 27.45%
Total Cell Count [1]: 147 and 207
Population Apoptotic (%) [2]: 2.5% and 7.32%
Population Fragmented Nuclei (%) [2]: 15.71% and 12.57%
Population Healthy Nuclei (%) [2]: 46.19% and 64%
Population Hoechst High Intensity Objects (%) [2]: 0%
Population Membrane Permeable-Phenotype (%) [2]: 7.22% and 1.79%
Population Mitochondria Different-Phenotype (%) [2]: 27.84% and 21.43%
Population Mitotic Cells (%) [2]: 97.5% and 92.68%
Population Normal (%) [2]: 100%
Population Pyknosed Nuclei (%) [2]: 38.1% and 23.43%
Population Tubulin-Different-Phenotype (%) [2]: 56.7% and 54.46%
Total Cell Count [2]: 210 and 175
Population Apoptotic (%) [3]: 9.76% and 17.39%
Population Fragmented Nuclei (%) [3]: 9.09% and 9.43%
Population Healthy Nuclei (%) [3]: 62.24% and 79.72%
Population Hoechst High Intensity Objects (%) [3]: 0%
Population Membrane Permeable-Phenotype (%) [3]: 3.37% and 5.33%
Population Mitochondria Different-Phenotype (%) [3]: 11.24% and 10.06%
Population Mitotic Cells (%) [3]: 90.24% and 82.61%
Population Normal (%) [3]: 100%
Population Pyknosed Nuclei (%) [3]: 28.67% and 10.85%
Population Tubulin-Different-Phenotype (%) [3]: 19.1% and 25.44%
Total Cell Count [3]: 143 and 212
Population Apoptotic (%) [4]: 12.33% and 20.59%
Population Fragmented Nuclei (%) [4]: 14.35% and 10.86%
Population Healthy Nuclei (%) [4]: 51.85% and 69.71%
Population Hoechst High Intensity Objects (%) [4]: 0%
Population Membrane Permeable-Phenotype (%) [4]: 3.57% and 1.64%
Population Mitochondria Different-Phenotype (%) [4]: 25% and 18.03%
Population Mitotic Cells (%) [4]: 87.67% and 79.41%
Population Normal (%) [4]: 100%
Population Pyknosed Nuclei (%) [4]: 33.8% and 19.43%
Population Tubulin-Different-Phenotype (%) [4]: 66.96% and 65.57%
Total Cell Count [4]: 216 and 175
Population Apoptotic (%) [5]: 22.22% and 37.5%
Population Fragmented Nuclei (%) [5]: 10.74% and 6.49%
Population Healthy Nuclei (%) [5]: 77.18% and 86.58%
Population Hoechst High Intensity Objects (%) [5]: 0%
Population Membrane Permeable-Phenotype (%) [5]: 1.74% and 2.5%
Population Mitotic Cells (%) [5]: 77.78% and 62.5%
Population Normal (%) [5]: 100%
Population Pyknosed Nuclei (%) [5]: 12.08% and 6.93%
Population Tubulin-Different-Phenotype (%) [5]: 10.43% and 26.5%
Total Cell Count [5]: 149 and 231
Population Apoptotic (%) [6]: 11.43% and 24%
Population Fragmented Nuclei (%) [6]: 12.66% and 9.66%
Population Healthy Nuclei (%) [6]: 72.57% and 76.14%
Population Hoechst High Intensity Objects (%) [6]: 0%
Population Membrane Permeable-Phenotype (%) [6]: 2.91% and 5.97%
Population Mitochondria Different-Phenotype (%) [6]: 18.02% and 10.45%
Population Mitotic Cells (%) [6]: 88.57% and 76%
Population Normal (%) [6]: 100%
Population Pyknosed Nuclei (%) [6]: 14.77% and 14.2%
Population Tubulin-Different-Phenotype (%) [6]: 42.44% and 58.96%
Total Cell Count [6]: 237 and 176
